The subject of experiment [1] is Ebolavirus. Kind of experiment: Antiviral activity against Ebola virus by cell based luciferase reporter gene assay. It is filed as functional, Ebola virus sp. Conditions: Orthoebolavirus.
Experiment [2] deals with T1, NPC intracellular cholesterol transporter 1 (Mus musculus) (UniProt O35604).
T1 sequence (whole entry): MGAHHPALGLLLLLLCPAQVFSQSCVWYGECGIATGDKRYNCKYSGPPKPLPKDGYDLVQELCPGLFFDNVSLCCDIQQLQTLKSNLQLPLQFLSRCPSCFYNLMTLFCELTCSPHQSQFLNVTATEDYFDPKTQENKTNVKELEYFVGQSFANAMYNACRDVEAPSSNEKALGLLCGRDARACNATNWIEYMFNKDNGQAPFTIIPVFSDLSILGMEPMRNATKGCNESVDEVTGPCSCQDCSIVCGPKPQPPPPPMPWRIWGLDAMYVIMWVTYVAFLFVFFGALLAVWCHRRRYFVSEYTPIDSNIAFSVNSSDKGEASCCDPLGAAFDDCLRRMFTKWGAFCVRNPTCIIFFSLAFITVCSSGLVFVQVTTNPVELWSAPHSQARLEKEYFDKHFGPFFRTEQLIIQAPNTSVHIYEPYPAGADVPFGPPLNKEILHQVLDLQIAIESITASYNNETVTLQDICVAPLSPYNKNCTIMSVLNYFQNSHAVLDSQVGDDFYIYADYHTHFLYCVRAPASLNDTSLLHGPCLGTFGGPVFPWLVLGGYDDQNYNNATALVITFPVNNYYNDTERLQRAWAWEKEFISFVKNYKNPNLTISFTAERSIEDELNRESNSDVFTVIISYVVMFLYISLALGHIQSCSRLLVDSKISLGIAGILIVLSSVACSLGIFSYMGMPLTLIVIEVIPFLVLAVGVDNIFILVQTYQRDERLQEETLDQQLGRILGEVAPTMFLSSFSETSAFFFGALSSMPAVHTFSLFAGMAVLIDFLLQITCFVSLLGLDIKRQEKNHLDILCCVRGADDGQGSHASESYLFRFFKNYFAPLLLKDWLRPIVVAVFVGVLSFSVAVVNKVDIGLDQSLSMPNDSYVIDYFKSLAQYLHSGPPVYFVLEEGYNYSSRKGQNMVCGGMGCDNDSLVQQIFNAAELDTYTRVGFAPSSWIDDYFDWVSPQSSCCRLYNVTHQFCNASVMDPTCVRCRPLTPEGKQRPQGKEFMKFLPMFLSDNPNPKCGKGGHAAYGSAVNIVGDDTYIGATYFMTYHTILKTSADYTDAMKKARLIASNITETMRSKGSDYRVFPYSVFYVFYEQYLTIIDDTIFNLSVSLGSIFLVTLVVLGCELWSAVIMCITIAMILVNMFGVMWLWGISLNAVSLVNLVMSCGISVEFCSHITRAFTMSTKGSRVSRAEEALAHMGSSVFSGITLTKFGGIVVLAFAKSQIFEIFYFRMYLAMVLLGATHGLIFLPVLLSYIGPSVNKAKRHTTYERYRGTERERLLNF
As to the kind of experiment: Inhibition of mouse NPC1 interaction to Ebola virus GP expressed in LE/LY membrane of CHO cells by immunoblotting. It is filed as cell-based. The gist of the method: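 Late endosome/lysosome membranes from NPC1-null CHO cells, or the same cells stably expressing mouse NPC1, were immobilized on ELISA plates. They were incubated with protease-cleaved Ebola GP in the presence of test compound at specified concentrations. After washing off unbound GP, membranes were solubilized in NP40 and bound GP was detected by GP1-antibody immunoblot. Results are representative of six experiments.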
Background: In western blotting, separated proteins are transferred to a membrane and probed.

The target of experiment [3] is T2, NPC intracellular cholesterol transporter 1 (Homo sapiens) (UniProt O15118).
T2 sequence (whole entry): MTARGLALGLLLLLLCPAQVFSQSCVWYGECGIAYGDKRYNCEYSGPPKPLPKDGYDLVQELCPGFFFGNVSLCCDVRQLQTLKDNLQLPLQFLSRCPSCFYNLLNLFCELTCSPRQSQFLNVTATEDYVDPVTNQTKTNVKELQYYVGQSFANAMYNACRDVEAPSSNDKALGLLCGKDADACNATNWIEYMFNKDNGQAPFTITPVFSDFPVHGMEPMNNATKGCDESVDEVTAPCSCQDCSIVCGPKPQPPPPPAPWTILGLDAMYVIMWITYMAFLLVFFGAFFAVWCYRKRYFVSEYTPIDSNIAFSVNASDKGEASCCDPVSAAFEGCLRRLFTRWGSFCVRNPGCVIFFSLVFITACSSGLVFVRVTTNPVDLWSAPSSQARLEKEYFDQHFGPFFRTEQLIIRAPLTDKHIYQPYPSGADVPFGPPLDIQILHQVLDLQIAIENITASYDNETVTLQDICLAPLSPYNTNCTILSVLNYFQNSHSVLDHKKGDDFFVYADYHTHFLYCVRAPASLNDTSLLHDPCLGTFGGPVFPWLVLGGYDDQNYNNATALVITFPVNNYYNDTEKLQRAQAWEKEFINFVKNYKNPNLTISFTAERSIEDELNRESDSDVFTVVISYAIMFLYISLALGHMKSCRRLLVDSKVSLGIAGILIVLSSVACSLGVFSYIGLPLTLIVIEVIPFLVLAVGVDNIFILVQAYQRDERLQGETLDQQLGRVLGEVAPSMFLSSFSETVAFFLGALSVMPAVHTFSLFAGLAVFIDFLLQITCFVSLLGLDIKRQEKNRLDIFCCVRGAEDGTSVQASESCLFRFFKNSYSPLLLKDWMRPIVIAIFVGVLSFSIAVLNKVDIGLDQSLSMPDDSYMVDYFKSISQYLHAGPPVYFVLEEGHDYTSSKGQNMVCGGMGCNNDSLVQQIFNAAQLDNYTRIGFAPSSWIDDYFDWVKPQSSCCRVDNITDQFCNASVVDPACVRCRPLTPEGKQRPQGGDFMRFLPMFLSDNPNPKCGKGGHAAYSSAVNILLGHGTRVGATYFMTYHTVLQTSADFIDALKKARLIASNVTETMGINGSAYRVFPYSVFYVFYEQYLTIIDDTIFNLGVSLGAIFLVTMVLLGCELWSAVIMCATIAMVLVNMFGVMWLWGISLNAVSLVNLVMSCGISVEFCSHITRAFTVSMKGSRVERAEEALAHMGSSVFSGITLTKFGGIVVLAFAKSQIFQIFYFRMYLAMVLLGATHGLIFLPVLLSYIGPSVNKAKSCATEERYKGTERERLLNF
As to the kind of experiment: Binding affinity to human NPC1 expressed in LE/LY membrane of CHO cells at 25 uM by immunoblotting. It counts as cell membranes. The gist of the method: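 Purified late endosome/lysosome membranes came from NPC1-null CHO cells and CHO cells overexpressing human NPC1. […] Cross-linked proteins were click-labelled with Alexa Fluor 488 azide and detected by anti-Alexa 488 immunoblot. NPC1 was confirmed by anti-NPC1 immunoprecipitation and immunoblot.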

The test system of experiment [4] is Vesicular stomatitis virus. Kind of experiment: Antiviral activity against Vesicular stomatitis virus by cell based luciferase reporter gene assay. It is filed as functional, organism-based. On the technique in general: In a reporter assay the amount or activity of a reporter protein is the signal.
For experiment [5], the system named is Lassa virus. As to the kind of experiment: Antiviral activity against Lassa virus by cell based luciferase reporter gene assay. It is filed as functional, organism-based. Conditions: Mammarenavirus lassaense.

From ChEMBL document CHEMBL2321771, “Inhibition of Ebola Virus Infection: Identification of Niemann-Pick C1 as the Target by Optimization of a Chemical Probe” (ACS Med Chem Lett, 2013) come the findings set out here.

Active and inactive are the calls of the source. The rule behind the calls is not given here.

In turn, `O=C(CC12CC3CC(CC(C3)C1)C2)NCC(=O)N1CCN(Cc2ccccc2)CC1` showed a half-inhibitory concentration (IC50) in experiment [1] of 1300 nM. Moreover, the inhibition entry in experiment [2] is “Active”.
`O=C(CC12CC3CC(CC(C3)C1)C2)NCCC(=O)N1CCN(Cc2ccccc2)CC1`: the IC50 in experiment [1] was 17000 nM. Further, the inhibition result in experiment [2] was “Active”.
As for `C#Cc1ccc(COc2ccc(N=[N+]=[N-])cc2CN2CCN(C(=O)CNC(=O)CC34CC5CC(CC(C5)C3)C4)CC2)cc1`, the outcome in experiment [3] was Active. Besides, the inhibition entry in experiment [2] is “Active”.
As for `O=C(CC12CC3CC(CC(C3)C1)C2)NCC(=O)N1CCC(Cc2ccccc2)CC1`, 1300 nM corresponded to half-maximal inhibition in experiment [1] (IC50). For the same compound, the inhibition result in experiment [2] is “Active”.
`COC(=O)c1ccc(COc2ccccc2CN2CCN(C(=O)CNC(=O)CC34CC5CC(CC(C5)C3)C4)CC2)cc1`: the inhibition entry in experiment [4] and in experiment [5] was “inactive” each time. This compound had an IC50 in experiment [1] of 20 nM. Besides, the inhibition result in experiment [2] was “Active”.

One may read the IC50 as the concentration needed to halve the response being measured. The low end stands for greater potency in that assay, the high end for weaker potency in that assay.
